From article PMC6544531 (Nature chemistry, 2019)
“Also recorded” adds a separate entry of the source.

Columns and labels:
[1] = test system: farnesylated substrates (YnF labeling) in EA.hy926 cells; format: cell-based, human; settings: for mean in-cell IC50 response (YnF labeling of farnesylated substrates): 10 µM YnF, 1 h inhibitor pre-incubation + 8 h
Outline: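 EA.hy926 endothelial cells labeled with alkyne prenyl probe alongside increasing concentrations of prenyl transferase inhibitor. Lysates were spiked with a heavy SILAC standard, a lysate dual-labeled with 13C615N4-Arg/13C615N2-Lys (R10K8) plus the same probe. Probe-labeled proteins were quantified against this standard by spike-in SILAC chemical proteomics, giving dose-response curves per farnesylated substrate.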

EA.hy926 cells = experiment: Cell toxicity observed during cell treatment; format: cell-based, human; settings: data not shown
FTase = FTase (Rattus norvegicus, UniProt Q02293+Q04631); settings: read-out: IC50 (weak FTI); cited from earlier work
FTase, sequence (Q02293 whole entry, one chain of several): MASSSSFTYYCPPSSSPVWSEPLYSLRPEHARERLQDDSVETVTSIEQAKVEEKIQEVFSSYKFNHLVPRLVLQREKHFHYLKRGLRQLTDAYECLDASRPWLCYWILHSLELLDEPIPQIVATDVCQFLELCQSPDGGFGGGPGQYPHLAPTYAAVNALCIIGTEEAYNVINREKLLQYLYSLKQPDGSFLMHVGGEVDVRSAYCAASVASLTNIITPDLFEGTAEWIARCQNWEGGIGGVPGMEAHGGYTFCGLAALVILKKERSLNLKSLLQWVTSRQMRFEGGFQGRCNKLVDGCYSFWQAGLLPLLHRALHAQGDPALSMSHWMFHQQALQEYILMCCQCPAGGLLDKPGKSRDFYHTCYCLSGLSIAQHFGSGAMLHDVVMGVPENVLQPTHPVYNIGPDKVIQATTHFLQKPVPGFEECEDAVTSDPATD

[2] = test system: YnGG labeling of farnesylated substrates in EA.hy926 cells; format: cell-based, human
Outline: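 Human EA.hy926 cells given an FTase inhibitor over a range of concentrations and labeled with YnF or YnGG in parallel. Probe incorporation was quantified proteome-wide by spike-in SILAC chemical proteomics. Changes in the YnF/YnGG incorporation ratio were compared with loss of YnF labeling across concentrations. Points are mean of n=3 ± standard deviation.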

| mean in-cell IC50 response (YnF labeling of farnesylated substrates) [1] | Structure (SMILES) | selectivity at the whole proteome level [1] | impact on farnesylation (YnF labeling) ([1]; up to the highest concentration tested (10 µM)) | concentration above which acute cell toxicity was evident (EA.hy926 cells) | IC50 (FTase) | concentration of maximum increase in YnGG labeling of KRAS ([2]; KRAS) | concentration of maximum increase in YnGG labeling of NRAS ([2]; NRAS) | concentration of maximum increase in YnGG labeling of RRAS2 ([2]; RRAS2) |
| --- | --- | --- | --- | --- | --- | --- | --- | --- |
| micromolar | COC(=O)[C@H](CCSC)NC(=O)c1ccc(NC[C@@H](N)CS)cc1-c1ccccc1 [FTI-277] | excellent selectivity | – | – | – | – | – | – |
| – | CCCC[C@@H](C)/C=C(C)/C=C(\C)C(=O)NC1=C[C@@](O)(/C=C/C=C/C=C/C(=O)NC2=C(O)CCC2=O)[C@@H]2O[C@@H]2C1=O [Manumycin A] | – | no evidence that Manumycin A impacted farnesylation; also recorded: insensitive | > 10 µM | 5 µM | – | – | – |
| low nanomolar | Cn1cncc1[C@@](N)(c1ccc(Cl)cc1)c1ccc2c(c1)c(-c1cccc(Cl)c1)cc(=O)n2C [Tipifarnib] | excellent selectivity | – | – | – | 10 nM | 5 nM | 1 nM |
